# Results: paper PMC5372383 (Nature, 2017)
# How the values were obtained:
# MOLM-13 cells = test: JQ1 proliferation / viability; type: cell-based, human; settings: MOLM-13, sgRNA depletion; proliferation normalized to DMSO, n = 5
# In short: (§1)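 MLL-rearranged leukaemia lines were grown in RPMI with 10% FBS, 2 mM L-glutamine, penicillin/streptomycin and plasmocin. Cells were transduced with sgRNAs (MOLM-13) or shNT/shENL shRNAs (panel) by spin infection (1500 rcf, 35°C, 90 min), then selected or sorted 48 h post infection. They were exposed to JQ1 or DMSO, and viability was read by CellTiter-Glo luminescence. MOLM-13 proliferation was normalised to DMSO.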
# leukaemia cell lines = type: cell-based, human; settings: shENL vs shNT, MLL-rearranged leukaemia cells, n = 3
# In short: as §1
# HeLa cells = test: JQ1 proliferation in HeLa cells; type: cell-based, human; settings: GFP, AF9 or ENL sgRNAs, n = 5
# In short: (§2)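 HeLa and U2OS cells were kept in DMEM with 10% FBS, 2 mM L-glutamine, penicillin/streptomycin and plasmocin. They were transduced with GFP, AF9 or ENL sgRNAs by spin infection at 1500 rcf, 35°C for 90 min, then selected or sorted 48 h after infection. Cells were treated with JQ1, and viability was measured by CellTiter-Glo luminescence.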
# U2OS cells = test: JQ1 proliferation in U2OS cells; type: cell-based, human; settings: GFP, AF9 or ENL sgRNAs, n = 5
# In short: as §2
# iCas9-MOLM-13 cells = test: RNA-seq of JQ1-treated iCas9-MOLM-13 cells; type: cell-based, human; settings: iCas9-MOLM-13, 50 nM JQ1 24 h vs DMSO
# [1] = target: ENL YEATS mutants (alanine mutation of the “R-Kac”-binding residues), ITC; test: ITC
Molecule,sensitivity to JQ1 on depletion of ENL or other SEC components (MOLM-13 cells),JQ1 sensitivity on ENL silencing (leukaemia cell lines),"JQ1 sensitivity on ENL silencing, HeLa (HeLa cells)","JQ1 sensitivity on ENL silencing, U2OS (U2OS cells)","JQ1-induced transcriptional changes on ENL depletion, including MYC (iCas9-MOLM-13 cells)",fold affinity drop against the wild type [1]
Cc1sc2c(c1C)C(c1ccc(Cl)cc1)=N[C@@H](CC(=O)OC(C)(C)C)c1nnc(C)n1-2 [JQ1],sensitized MOLM-13 cells,Increased JQ1 sensitivity,not in HeLa,not in HeLa or U2OS cells,markedly enhanced JQ1-induced transcriptional changes,
H3_(17–28)K27ac peptide (from UniProt P68431 18-29),,,,,,2.3 fold
